Data published in ChEMBL document CHEMBL3576799, “Aranciamycins I and J, Antimycobacterial Anthracyclines from an Australian Marine-Derived Streptomyces sp” (J Nat Prod, 2015).
≈ marks a conversion by molar mass, not a printed value.

Legend:
Bacillus subtilis = assay: Antibacterial activity against Bacillus subtilis ATCC 6051 after 24 hrs by spectrophotometric analysis; assay type: functional, organism-based; conditions: ATCC 6051, 24 h
NCI-H460 = assay: Cytotoxicity against human NCI-H460 cells assessed as growth inhibition after 48 hrs by MTT assay; assay type: functional, cell-based; conditions: NCI-H460, 48 h
Method in brief: (§1)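 Modified MTT assay on adherent human cancer lines: SW620 (epithelial-like colorectal carcinoma), NCI-H460 (epithelial-like lung carcinoma), KB-3-1 (epithelial-like cervix carcinoma) and HepG2 (hepatocellular carcinoma). Output given as IC50.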

Candida albicans = assay: Antifungal activity against Candida albicans ATCC 90028 after 48 hrs by spectrophotometric analysis; assay type: functional, organism-based; conditions: ATCC 90028, 48 h
Bacillus spizizenii = assay: Antibacterial activity against Bacillus subtilis ATCC 6633 after 24 hrs by spectrophotometric analysis; assay type: functional, organism-based; conditions: ATCC 6633, 24 h
[1] = Cytotoxicity against human KB-3-1 cells assessed as growth inhibition after 48 hrs by MTT assay; assay type: functional, cell-based; conditions: KB 3-1, 48 h; method in brief: as §1
HepG2 = assay: Cytotoxicity against human HepG2 cells assessed as growth inhibition after 48 hrs by MTT assay; assay type: functional, cell-based; conditions: HepG2, 48 h; method in brief: as §1
Escherichia coli = assay: Antibacterial activity against Escherichia coli ATCC 11775 after 24 hrs by spectrophotometric analysis; assay type: functional, organism-based; conditions: DSM 30083 = JCM 1649 = ATCC 11775, 24 h
Pseudomonas aeruginosa = assay: Antibacterial activity against Pseudomonas aeruginosa ATCC 10145 after 24 hrs by spectrophotometric analysis; assay type: functional, organism-based; conditions: ATCC 10145, 24 h
SW-620 = assay: Cytotoxicity against human SW620 cells assessed as growth inhibition after 48 hrs by MTT assay; assay type: functional, cell-based; conditions: SW-620, 48 h; method in brief: as §1
Staphylococcus aureus [2] = assay: Antibacterial activity against Staphylococcus aureus ATCC 9144 after 24 hrs by spectrophotometric analysis; assay type: functional, organism-based; conditions: ATCC 9144, 24 h
Staphylococcus aureus [3] = assay: Antibacterial activity against Staphylococcus aureus ATCC 25923 after 24 hrs by spectrophotometric analysis; assay type: functional, organism-based; conditions: ATCC 25923, 24 h

SMILES | IC50 (Bacillus subtilis) [nM] | MIC (Bacillus subtilis) [µM] | IC50 (NCI-H460) [µM] | IC50 (Candida albicans) [µM] | MIC (Candida albicans) [µM] | IC50 (Bacillus spizizenii) [nM] | MIC (Bacillus spizizenii) [µM] | IC50 [1] [µM] | IC50 (HepG2) [µM] | IC50 (Escherichia coli) [µM] | MIC (Escherichia coli) [µM] | IC50 (Pseudomonas aeruginosa) [µM] | MIC (Pseudomonas aeruginosa) [µM] | IC50 (SW-620) [µM] | IC50 (Staphylococcus aureus [2]) [µM] | MIC (Staphylococcus aureus [2]) [µM] | IC50 (Staphylococcus aureus [3]) [µM] | MIC (Staphylococcus aureus [3]) [µM]
CO[C@H]1[C@H](O[C@H]2C[C@](C)(O)C(=O)c3cc4c(c(O)c32)C(=O)c2c(O)cccc2C4=O)O[C@@H](C)[C@H](O)[C@H]1O | 2400 | 7.2 (≈ 3.7 µg/mL) | > 30 | > 30 | > 30 | 2800 | 7.5 (≈ 3.86 µg/mL) | > 30 | 12 | > 30 | > 30 | > 30 | > 30 | 10 | > 30 | > 30 | > 30 | > 30
CO[C@H]1[C@H](O[C@H]2C[C@](C)(O)Cc3cc4c(c(O)c32)C(=O)c2c(O)cccc2C4=O)O[C@@H](C)[C@H](O)[C@H]1O | 2800 | 7.5 (≈ 3.75 µg/mL) | > 30 | > 30 | > 30 | 2400 | 7.5 (≈ 3.75 µg/mL) | > 30 | > 30 | > 30 | > 30 | > 30 | > 30 | > 30 | > 30 | > 30 | > 30 | > 30
CO[C@H]1[C@H](O[C@@H]2c3c(cc4c(c3O)C(=O)c3c(O)cccc3C4=O)C(=O)[C@@](C)(O)[C@H]2OC)O[C@@H](C)[C@H](O)[C@H]1O [ARANCIAMYCIN] | 6000 | 15 (≈ 8.17 µg/mL) | > 30 | > 30 | > 30 | 5800 | 15 (≈ 8.17 µg/mL) | > 30 | 18 | > 30 | > 30 | > 30 | > 30 | > 30 | > 30 | > 30 | > 30 | > 30
C[C@@H]1O[C@@H](O[C@H]2C[C@](C)(O)Cc3cc4c(c(O)c32)C(=O)c2c(O)cccc2C4=O)[C@H](O)[C@H](O)[C@H]1O | 1100 | 3.7 (≈ 1.8 µg/mL) | 9 | > 30 | > 30 | 3000 | 7.5 (≈ 3.65 µg/mL) | > 30 | 12 | > 30 | > 30 | > 30 | > 30 | 7.5 | > 30 | > 30 | > 30 | > 30
